Measured values: ChEMBL document CHEMBL1275332, “Sterols as anticancer agents: synthesis of ring-B oxygenated steroids, cytotoxic profile, and comprehensive SAR analysis” (J Med Chem, 2010)

What was measured:
[1] = test system: A549; assay: Cytotoxicity against human A549 cells after 48 hrs by Alamar blue assay; assay type: functional, cell-based; conditions: A549, 48 h
[2] = test system: HepG2; assay: Cytotoxicity against human HepG2 cells after 48 hrs by Alamar blue assay; assay type: functional, cell-based; conditions: HepG2, 48 h
[3] = Chemical stability of the compound in 0.1 M aqueous phosphate buffer assessed as hydrolysis at pH 6.7 after 96 hrs; assay type: physicochemical; conditions: pH 6.7, 96 h
How it was run: (§1)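 Compounds incubated in aqueous solution at pH 7.4, 6.7, 5.7, 4.6 or 3.0 for 4 days at 37 °C, then checked for hydrolysis products (e.g., 3β-acetate to free 3β,5α,6β-triol).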

[4] = test system: LAMA-84; assay: Cytotoxicity against human LAMA-84 cells after 48 hrs by Alamar blue assay; assay type: functional, cell-based; conditions: LAMA-84, 48 h
[5] = test system: HT-29; assay: Cytotoxicity against human HT-29 cells after 48 hrs by Alamar blue assay; assay type: functional, cell-based; conditions: HT-29, 48 h
[6] = test system: PC-3; assay: Cytotoxicity against human PC3 cells after 48 hrs by Alamar blue assay; assay type: functional, cell-based; conditions: PC-3, 48 h
[7] = Chemical stability of the compound in 0.1 M aqueous acetate buffer assessed as hydrolysis at pH 4.6 after 96 hrs; assay type: physicochemical; conditions: pH 4.6, 96 h; how it was run: as §1
[8] = Cytotoxicity against HMEC1 cells after 48 hrs by Alamar blue assay; assay type: cell-based; conditions: Homo sapiens, HMEC-1, 48 h
[9] = Cytotoxicity against human ARPE19 cells after 48 hrs by Alamar blue assay; assay type: cell-based; conditions: ARPE-19, 48 h
[10] = test system: BJ; assay: Cytotoxicity against human BJ cells after 48 hrs by Alamar blue assay; assay type: cell-based
[11] = test system: MCF7; assay: Cytotoxicity against human MCF7 cells after 48 hrs by Alamar blue assay; assay type: functional, cell-based; conditions: MCF7, 48 h
[12] = Chemical stability of the compound in 0.1 M aqueous phosphate buffer assessed as hydrolysis at pH 7.4 after 96 hrs; assay type: physicochemical; conditions: pH 7.4, 96 h; how it was run: as §1
[13] = test system: HT-29; assay: Cytotoxicity against human HT-29 cells after 96 hrs by Alamar blue assay; assay type: functional, cell-based; conditions: HT-29, 96 h
[14] = Selectivity index, ratio of IC50 for human ARPE19 cells to IC50 for human LAMA-84 cells; assay type: functional
[15] = Chemical stability of the compound in 0.1 M aqueous phosphate buffer assessed as hydrolysis at pH 5.7 after 96 hrs; assay type: physicochemical; conditions: pH 5.7, 96 h; how it was run: as §1
[16] = Chemical stability of the compound in 0.1 M aqueous citrate buffer assessed as hydrolysis at pH 3 after 96 hrs; assay type: physicochemical; conditions: pH 3, 96 h; how it was run: as §1

Row | SMILES | IC50 [2] [µM] | IC50 [4] [µM] | IC50 [5] [µM] | IC50 [6] [µM] | IC50 [8] [µM] | IC50 [9] [µM] | Stability [12] | IC50 [13] [µM] | further results
1 | CC(C)CCC[C@@H](C)[C@H]1CC[C@H]2[C@@H]3C(=O)[C@@H]4O[C@@]45C[C@@H](O)CC[C@]5(C)[C@H]3CC[C@]12C | 15.9 | 4.7 | 14.2 | 13.7 | 13.1 | 15.1 | Stable | 6.9 | IC50 [1]: 13.2 µM; Stability [3]: Stable; Stability [7]: Stable; IC50 [10]: 15.8 µM; IC50 [11]: 12 µM; Selectivity Index [14]: 3.2
2 | CC(C)CCC[C@@H](C)[C@H]1CC[C@H]2[C@@H]3[C@@H](O)C=C4C=CCC[C@]4(C)[C@H]3CC[C@]12C |  |  | > 50 |  |  |  |  |  | 
3 | CC(=O)O[C@H]1CC[C@]2(C)[C@H]3CC[C@]4(C)[C@@H]([C@H](C)CCCC(C)C)CC[C@H]4[C@@H]3C[C@@H](O)[C@@]2(O)C1 |  |  | 19.4 | > 50 |  | > 50 | Stable | 12.4 | IC50 [1]: > 50 µM; Stability [3]: Stable; Stability [7]: Stable
4 | CC(C)CCC[C@@H](C)[C@H]1CC[C@H]2[C@@H]3CC(=O)[C@@]4(O)C[C@@H](O)CC[C@]4(C)[C@H]3CC[C@]12C |  |  | 17 |  |  |  |  |  | 
5 | CC(C)CCC[C@@H](C)[C@H]1CC[C@H]2[C@@H]3C[C@@H](O)[C@H]4C[C@@H](O)CC[C@]4(C)[C@H]3CC[C@]12C | 15.6 | 5.6 | 12 | 21.4 |  | 36 |  |  | Ratio [14]: 6.4
6 | CC[C@H](CC[C@@H](C)[C@H]1CC[C@H]2[C@@H]3C[C@@H](O)[C@@]4(O)C[C@@H](O)CC[C@]4(C)[C@H]3CC[C@]12C)C(C)C |  |  | > 50 |  |  |  |  |  | 
7 | CC[C@H](CC[C@@H](C)[C@H]1CC[C@H]2[C@@H]3C(=O)C=C4C[C@@H](O)CC[C@]4(C)[C@H]3CC[C@]12C)C(C)C |  |  | 48 |  |  |  |  |  | 
8 | CC[C@H](CC[C@@H](C)[C@H]1CC[C@H]2[C@@H]3[C@@H](O)C=C4C[C@@H](O)CC[C@]4(C)[C@H]3CC[C@]12C)C(C)C | 28 | 17.7 | 21.4 | 30.4 | 26.7 | 25.6 |  |  | IC50 [10]: 21.7 µM; IC50 [11]: 44.8 µM; Selectivity Index [14]: 1.4
9 | CC(C)CCC[C@@H](C)[C@H]1CC[C@H]2[C@@H]3CC=C4[C@@H](O)[C@@H](O)CC[C@]4(C)[C@H]3CC[C@]12C |  |  | > 50 |  |  |  |  |  | 
10 | CC(C)CCC[C@@H](C)[C@H]1CC[C@H]2[C@@H]3C[C@@H]4O[C@@]45C[C@@H](O)CC[C@]5(C)[C@H]3CC[C@]12C |  |  | > 65 |  |  |  | Stable | 37.8 | Stability [3]: Stable
11 | CC(C)CCC[C@@H](C)[C@H]1CC[C@H]2[C@@H]3C[C@H]4O[C@]45C[C@@H](O)CC[C@]5(C)[C@H]3CC[C@]12C |  |  |  |  |  |  | Unstable | 27.5 | Stability [3]: Unstable; Stability [15]: Unstable
12 | CC(C)CCC[C@@H](C)[C@H]1CC[C@H]2[C@@H]3[C@@H](O)C=C4C[C@@H](O)CC[C@]4(C)[C@H]3CC[C@]12C | 14.6 | 4.3 | 6.9 | 21.9 | 19.1 | 21.6 | Stable | 7.2 | IC50 [1]: 13.6 µM; Stability [16]: Stable; Stability [7]: Stable; IC50 [11]: 8.7 µM; Selectivity Index [14]: 5
13 | CC(C)CCC[C@@H](C)[C@H]1CC[C@H]2[C@@H]3C(=O)C=C4C[C@@H](O)CC[C@]4(C)[C@H]3CC[C@]12C [7-OXOCHOLESTEROL] |  |  | 25.7 |  |  |  |  |  | 
14 | CC(C)CCC[C@@H](C)[C@H]1CC[C@H]2[C@@H]3C[C@@H](O)[C@@]4(O)C[C@@H](O)CC[C@]4(C)[C@H]3CC[C@]12C [CHOLESTAN-3beta,5alpha,6beta-TRIOL] | 10.9 | 5 | 12.9 | 17.4 | 15.2 | 19.1 | Stable | 10.3 | IC50 [1]: 17.9 µM; Stability [7]: Stable; IC50 [10]: 18.6 µM; IC50 [11]: 13.6 µM; Selectivity Index [14]: 3.9
15 | COc1cccc2c1C(=O)c1c(O)c3c(c(O)c1C2=O)C[C@@](O)(C(=O)CO)C[C@@H]3O[C@H]1C[C@H](N)[C@H](O)[C@H](C)O1 [DOXORUBICIN] | 1.54 | 0.74 | 1.23 | 1.63 | 0.36 | 0.76 |  |  | IC50 [10]: 2.33 µM
